Each structure is given as a SMILES string. Calls of active or inactive are those of the source. No cut-off for these calls is given here.

One experiment deals with HEK293. Briefly: Selectivity index, ratio of Ki for human recombinant CB1 receptor expressed in HEK293 cell membranes to Ki for human recombinant CB2 receptor expressed in HEK293 cell membranes. The experiment is classed as cell-based.
The target in experiment [1] is Cannabinoid receptor 1 (Homo sapiens, UniProt P21554). Description: Displacement of [3H]CP55,940 from human recombinant CB1 receptor expressed in HEK293 cell membranes after 90 mins. A general note: In a radioligand displacement assay an active substance lowers the binding of a labelled ligand.
Sequence of Cannabinoid receptor 1 (Homo sapiens, UniProt P21554) (P21554 whole entry): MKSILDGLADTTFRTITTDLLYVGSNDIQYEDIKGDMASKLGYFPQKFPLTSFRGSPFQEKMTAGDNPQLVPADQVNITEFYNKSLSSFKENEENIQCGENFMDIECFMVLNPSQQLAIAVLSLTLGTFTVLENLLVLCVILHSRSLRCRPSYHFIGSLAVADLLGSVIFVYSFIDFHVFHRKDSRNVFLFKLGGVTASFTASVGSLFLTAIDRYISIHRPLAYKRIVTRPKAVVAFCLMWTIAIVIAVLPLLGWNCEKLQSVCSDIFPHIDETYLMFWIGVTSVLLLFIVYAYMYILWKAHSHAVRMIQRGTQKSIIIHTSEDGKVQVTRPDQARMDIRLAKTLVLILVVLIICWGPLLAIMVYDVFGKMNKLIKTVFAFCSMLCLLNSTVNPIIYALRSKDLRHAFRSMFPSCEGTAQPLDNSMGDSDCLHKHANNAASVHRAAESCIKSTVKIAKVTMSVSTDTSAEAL
Experiment [2] concerns the target T1, Cannabinoid receptor 2 (Homo sapiens, UniProt P34972). Description: Displacement of [3H]CP55,940 from human recombinant CB2 receptor expressed in HEK293 cell membranes after 90 mins.
The target of experiment [3] is T1, Cannabinoid receptor 2. Description: Agonist activity at human CB2 receptor expressed in CHO membranes by [35S]GTPgammaS binding assay. The class given is functional, cell membranes. The procedure, abridged:
(§1)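 [35S]GTPgammaS binding in membranes from hCB2-transfected CHO cells; stimulation or inhibition of constitutive activity measured from dose-response curves. Mock-transfected cell membranes as control. Three independent experiments in duplicate.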
(GTPγS is a poorly hydrolysed GTP analogue; its binding reports G protein activation.)

Experiment [4] deals with Cannabinoid receptor 1 (Rattus norvegicus, UniProt P20272). Description: Agonist activity at CB1 receptor in rat cerebellar membranes by [35S]GTPgammaS binding assay. The experiment is classed as functional, cell membranes, Cerebellum, Membrane. In a few lines: (§2)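 [35S]GTPgammaS binding in rat cerebellar membranes as CB1R-mediated G protein activity; compounds tested for stimulation or antagonism. Three independent experiments in duplicate.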
Sequence of Cannabinoid receptor 1 (Rattus norvegicus, UniProt P20272) (P20272 whole entry): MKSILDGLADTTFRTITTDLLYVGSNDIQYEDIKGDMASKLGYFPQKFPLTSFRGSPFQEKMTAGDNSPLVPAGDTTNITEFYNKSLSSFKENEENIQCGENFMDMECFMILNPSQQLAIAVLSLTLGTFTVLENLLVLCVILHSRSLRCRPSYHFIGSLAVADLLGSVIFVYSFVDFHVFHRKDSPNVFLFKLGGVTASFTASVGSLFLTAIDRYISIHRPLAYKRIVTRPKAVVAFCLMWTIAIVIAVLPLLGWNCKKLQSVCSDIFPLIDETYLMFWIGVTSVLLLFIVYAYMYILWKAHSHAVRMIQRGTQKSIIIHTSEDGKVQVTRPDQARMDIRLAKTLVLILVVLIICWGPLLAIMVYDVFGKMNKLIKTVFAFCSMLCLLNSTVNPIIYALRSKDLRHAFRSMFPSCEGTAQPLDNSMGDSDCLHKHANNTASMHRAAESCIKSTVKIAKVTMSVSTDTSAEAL

The nature of experiment [5]: Selectivity ratio of EC50 for CB1 receptor in rat cerebellar membranes to EC50 for human CB2 receptor expressed in CHO membranes. The experiment is classed as cell membranes.
Experiment [6] has as its target Cannabinoid receptor 1 (Rattus norvegicus) (UniProt P20272). Description: Agonist activity at CB1 receptor in rat cerebellar membranes at <10 uM by [35S]GTPgammaS binding assay. The experiment is classed as functional, cell membranes. The conditions noted are these: Cerebellum, Membrane. The procedure, abridged:
as §2

Experiment [7] addresses T1, Cannabinoid receptor 2. Description: Inverse agonist activity at human CB2 receptor expressed in CHO membranes by [35S]GTPgammaS binding assay. The class given is functional, cell membranes. In a few lines: as §1
For experiment [8], the target named is Cannabinoid receptor 1 (Rattus norvegicus) (UniProt P20272). Briefly: Antagonist activity at CB1 receptor in rat cerebellar membranes at <10 uM by [35S]GTPgammaS binding assay. The conditions noted are these: Cerebellum, Membrane. The class given is functional, cell membranes. In a few lines:
as §2

Experiment [9] has as its target T1, Cannabinoid receptor 2. Description: Antagonist activity at human CB2 receptor expressed in CHO membranes assessed as inhibition of HU-210-induced [35S]GTPgammaS binding. The experiment is classed as functional, cell membranes. The procedure, abridged: (§3)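 [35S]GTPgammaS binding in hCB2-CHO membranes; test compound against HU210 (1 nM for single-point reversal; full HU210 dose-responses for competitive analysis, pA2 derived). Three independent experiments in duplicate.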

Experiment [10] concerns the target T1, Cannabinoid receptor 2. Description: Competitive antagonist activity at human CB2 receptor expressed in CHO membranes assessed as inhibition of HU-210-induced [35S]GTPgammaS binding. The conditions noted are these: read-out: pA2 (converted). The experiment is classed as functional, cell membranes. In a few lines: as §3
Experiment [11] concerns the target T1, Cannabinoid receptor 2. Briefly: Partial inverse agonist activity at human CB2 receptor expressed in CHO membranes by [35S]GTPgammaS binding assay relative to basal control. The class given is functional, cell membranes. The procedure, abridged:
as §1

For experiment [12], the target named is T1, Cannabinoid receptor 2. Description: Neutral antagonist activity at human CB2 receptor expressed in CHO membranes by [35S]GTPgammaS binding assay in presence of SR144528. The class given is functional, cell membranes. The procedure, abridged:
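[35S]GTPgammaS binding in hCB2-CHO membranes; compound added against inverse agonist SR144528 at 3 nM to assess reversal of its response. Three independent experiments in duplicate.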

Sequence of Cannabinoid receptor 1 (Rattus norvegicus) (P20272 whole entry): as above
T1 sequence (P34972 whole entry): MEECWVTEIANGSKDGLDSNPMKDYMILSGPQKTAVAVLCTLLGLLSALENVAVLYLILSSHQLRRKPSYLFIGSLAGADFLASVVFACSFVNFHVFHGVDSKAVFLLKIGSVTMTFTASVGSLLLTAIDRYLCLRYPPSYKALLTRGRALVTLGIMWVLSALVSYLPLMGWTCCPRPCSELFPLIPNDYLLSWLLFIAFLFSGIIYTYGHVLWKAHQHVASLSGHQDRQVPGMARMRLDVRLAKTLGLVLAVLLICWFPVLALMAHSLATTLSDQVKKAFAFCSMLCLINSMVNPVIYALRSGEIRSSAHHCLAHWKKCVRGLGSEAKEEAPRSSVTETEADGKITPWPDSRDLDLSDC

With `O=C(NC1CCCCCC1)c1cc(Br)cn(CCN2CCOCC2)c1=O`, the Ratio Ki in the experiment with HEK293 amounted to 3.7. Besides, the Ki (usually the equilibrium dissociation constant of an inhibitor or competing ligand from its target) was 0.243 µM at Cannabinoid receptor 1 [1] and 0.065 µM at Cannabinoid receptor 2 [2].

On to `O=C(NC1CCCCCC1)c1cccn(Cc2ccc(F)cc2)c1=O`, for which the EC50 (in general, the concentration giving half of the maximal effect) was 0.00631 µM at Cannabinoid receptor 2 [3] and 1.58 µM on Cannabinoid receptor 1 [4]. The Ratio EC50 in experiment [5] came out at 200. For the same molecule, in the experiment on HEK293, the Ratio Ki came to 5.5.

On to `O=C(NC1CCCCCC1)c1cccn(Cc2cccc(I)c2)c1=O`, for which the Ratio Ki in the experiment on HEK293 came to 4.6. The results for the Ki at Cannabinoid receptor 1 [1] and at Cannabinoid receptor 2 [2] were 1.83 µM and 0.397 µM, respectively.

As for `CCCCOc1ncc(Br)cc1C(=O)NC1CCCCCC1`, the Ki at Cannabinoid receptor 1 [1] is more than 10 µM; on Cannabinoid receptor 2 [2], 0.396 µM.

On to `O=C(NC1CCCCCC1)c1cc(/C=C/c2ccccc2)cn(Cc2ccc(F)cc2)c1=O`, for which the Ratio Ki with HEK293 is 3. Further, the values for the Ki on Cannabinoid receptor 1 [1] and at Cannabinoid receptor 2 [2] were 0.024 µM and 0.0079 µM, respectively.

Regarding `CCCCn1cc(Br)cc(C(=O)NC2CCCCCC2)c1=O`, the Ratio Ki in the experiment with HEK293 was found to be 4.5. Moreover, the Ki at Cannabinoid receptor 1 [1] was found to be 0.023 µM; at Cannabinoid receptor 2 [2], 0.0051 µM.

Regarding `O=C(NC1CCCCCC1)c1cc(-c2ccc(F)cc2)cn(Cc2ccc(F)cc2)c1=O`, the Ratio Ki in the experiment on HEK293 was 8.6. Further, the Ki on Cannabinoid receptor 1 [1] was 0.024 µM; on Cannabinoid receptor 2 [2], 0.0028 µM.

`CC1CCC(NC(=O)c2cccn(CCO)c2=O)CC1` (stereo not drawn): the Ki at Cannabinoid receptor 1 [1] and at Cannabinoid receptor 2 [2] was more than 10 µM each time.

`O=C(NC1CCCCCC1)c1cc(-c2ccccc2)cn(Cc2ccc(F)cc2)c1=O`: the outcome in experiment [6] and in experiment [8] was inactive. In addition, the IC50 – broadly, the concentration at which inhibition is half-maximal – at Cannabinoid receptor 2 [7] is 0.00158 µM. In addition, the Ratio Ki in the experiment with HEK293 came out at 29. Also, the Ki was determined as 0.035 µM at Cannabinoid receptor 1 [1] and 0.0012 µM on Cannabinoid receptor 2 [2].

On to `O=C(NC1CCCCCC1)c1cccn(Cc2ccc(I)cc2)c1=O`, for which the Ratio Ki in the experiment with HEK293 came to 6.8. The Ki amounted to 1.27 µM at Cannabinoid receptor 1 [1] and 0.187 µM on Cannabinoid receptor 2 [2].

Turning to `CCOC(=O)/C=C/c1cc(C(=O)NC2CCCCCC2)c(=O)n(Cc2ccc(F)cc2)c1`, in the experiment on HEK293, the Ratio Ki came to 1.8. Moreover, the figures for the Ki at Cannabinoid receptor 1 [1] and on Cannabinoid receptor 2 [2] were 0.0248 µM and 0.0137 µM, respectively.

In the case of `O=C(NC1CCCCCC1)c1cccnc1OCc1ccccc1`, the Ratio Ki with HEK293 was determined as 4. Moreover, the results for the inhibition constant (Ki) at Cannabinoid receptor 1 [1] and at Cannabinoid receptor 2 [2] were 1.92 µM and 0.481 µM, respectively.

On to `CCCCn1cccc(C(=O)NC2CCC(C)CC2)c1=O` (stereo not drawn), for which the Ratio Ki in the experiment on HEK293 was 15.6. Also, the Ki on Cannabinoid receptor 1 [1] worked out at 1.62 µM; at Cannabinoid receptor 2 [2], 0.104 µM.

With `CCOC(=O)CCCn1cccc(C(=O)NC2CCCCCC2)c1=O`, the values for the Ki at Cannabinoid receptor 1 [1] and on Cannabinoid receptor 2 [2] were more than 10 µM and 1.83 µM, respectively.

As for `CC1CCC(NC(=O)c2cccnc2OCc2ccccc2)CC1` (stereo not drawn), in the experiment with HEK293, the Ratio Ki amounted to 5.2. For the same molecule, the Ki at Cannabinoid receptor 1 [1] is 3.09 µM; at Cannabinoid receptor 2 [2], 0.594 µM.

As for `CC1CCC(NC(=O)c2cccnc2OCc2ccc(F)cc2)CC1` (stereo not drawn), the Ratio Ki in the experiment on HEK293 is 11. In addition, the results for the Ki on Cannabinoid receptor 1 [1] and at Cannabinoid receptor 2 [2] were 0.884 µM and 0.08 µM, respectively.

In the case of `CC1CCC(NC(=O)c2cccn(Cc3ccc(F)cc3)c2=O)CC1` (stereo not drawn), in the experiment with HEK293, the Ratio Ki came to 14.6. In addition, the Ki at Cannabinoid receptor 1 [1] was 0.07 µM; on Cannabinoid receptor 2 [2] it was 0.0048 µM.

Regarding `CC1CCC(NC(=O)c2cccn(Cc3ccccc3)c2=O)CC1` (stereo not drawn), the Ratio Ki with HEK293 came to 7.3. The figures for the Ki at Cannabinoid receptor 1 [1] and on Cannabinoid receptor 2 [2] were 0.386 µM and 0.053 µM, respectively.

With `COc1ccc(-c2cc(C(=O)NC3CCCCCC3)c(=O)n(Cc3ccc(F)cc3)c2)cc1`, the outcome (at Cannabinoid receptor 2 [3]; in experiment [6]; in experiment [8]) was inactive. Further, on Cannabinoid receptor 2 [9], the inhibition result is “Dose-dependent effect”. For the same molecule, the Kb on Cannabinoid receptor 2 [10] is 0.1 µM. The Ratio Ki in the experiment on HEK293 stood at 63. The Ki was found to be 0.063 µM on Cannabinoid receptor 1 [1] and 0.001 µM on Cannabinoid receptor 2 [2]. Further, the Activity on Cannabinoid receptor 2 [11] was determined as 88%. For the same molecule, at Cannabinoid receptor 2 [12], the outcome was Active.

With `O=C(NC1CCCCCC1)c1cccn(Cc2ccccc2)c1=O`, in the experiment on HEK293, the Ratio Ki is 7. In addition, the Ki on Cannabinoid receptor 1 [1] came to 0.056 µM; at Cannabinoid receptor 2 [2] it was 0.008 µM.

Consider `CC1CCC(NC(=O)c2cccn(CCCO)c2=O)CC1` (stereo not drawn), for which the Ki at Cannabinoid receptor 1 [1] and at Cannabinoid receptor 2 [2] was more than 10 µM each time.

As for `O=C(NC1CCCCCC1)c1cccn(Cc2ccc(Cl)cc2)c1=O`, in the experiment with HEK293, the Ratio Ki came to 13.1. Moreover, the figures for the Ki at Cannabinoid receptor 1 [1] and at Cannabinoid receptor 2 [2] were 0.055 µM and 0.0042 µM, respectively.

`CCCn1cccc(C(=O)NC2CCC(C)CC2)c1=O` (stereo not drawn): the inhibition constant (Ki) on Cannabinoid receptor 1 [1] was more than 10 µM; at Cannabinoid receptor 2 [2], 0.583 µM.

Turning to `O=C(O)CCCn1cccc(C(=O)NC2CCCCCC2)c1=O`, the Ki on Cannabinoid receptor 1 [1] and at Cannabinoid receptor 2 [2] was more than 10 µM each time.

On to `O=C(NC1CCCCCC1)c1cc(-c2ccc(F)cc2)cn(CCN2CCOCC2)c1=O`, for which the Ratio Ki with HEK293 was 43.4. The Ki amounted to 2.73 µM at Cannabinoid receptor 1 [1] and 0.063 µM on Cannabinoid receptor 2 [2].

`O=C(NC1CCCCCC1)c1cc(Br)cn(Cc2ccc(F)cc2)c1=O`: in the experiment on HEK293, the Ratio Ki came out at 4. Besides, the values for the Ki on Cannabinoid receptor 1 [1] and at Cannabinoid receptor 2 [2] were 0.0088 µM and 0.0022 µM, respectively.

These data come from ChEMBL document CHEMBL3112511, “1,2-Dihydro-2-oxopyridine-3-carboxamides: the C-5 substituent is responsible for functionality switch at CB2 cannabinoid receptor” (Eur J Med Chem, 2014).
